# PPC-1+TRAIL kill: compounds killing PPC-1 cancer cells with TRAIL present, primary screen, TRAIL potentiator project, ATPLite luminescence, uHTS; cell killing (% activity), % at 4 µM or 5 µM; AID 1443, 2008; hit rate 0.41% among 220,000; PPC-1 cells + TRAIL, ATPLite viability luminescence;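 active = cell killing above 50% in the first pass at 4 µM, then a duplicate retest at 5 µM averaging 50% or more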;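 note: plate controls were cells with TRAIL plus DMSO for no effect and medium-only wells lacking cells for full effect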
# FLuc act counter: FLuc activators, initial screening, artefact control for FLuc-dependent activation tests, biochemical, ATPlite luminescence | activation factor at 10 µM | AID 1027, 2008 | ATPlite luciferase biochemical, 10 min; 0 = ATP-free wells, 1 = DMSO control | 200,000 tested, under 10 active;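 active = luciferase activation factor, scaled between plate controls, of at least 2 with compound at 10 µM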
# Target sequence (P08659 whole entry, looked up): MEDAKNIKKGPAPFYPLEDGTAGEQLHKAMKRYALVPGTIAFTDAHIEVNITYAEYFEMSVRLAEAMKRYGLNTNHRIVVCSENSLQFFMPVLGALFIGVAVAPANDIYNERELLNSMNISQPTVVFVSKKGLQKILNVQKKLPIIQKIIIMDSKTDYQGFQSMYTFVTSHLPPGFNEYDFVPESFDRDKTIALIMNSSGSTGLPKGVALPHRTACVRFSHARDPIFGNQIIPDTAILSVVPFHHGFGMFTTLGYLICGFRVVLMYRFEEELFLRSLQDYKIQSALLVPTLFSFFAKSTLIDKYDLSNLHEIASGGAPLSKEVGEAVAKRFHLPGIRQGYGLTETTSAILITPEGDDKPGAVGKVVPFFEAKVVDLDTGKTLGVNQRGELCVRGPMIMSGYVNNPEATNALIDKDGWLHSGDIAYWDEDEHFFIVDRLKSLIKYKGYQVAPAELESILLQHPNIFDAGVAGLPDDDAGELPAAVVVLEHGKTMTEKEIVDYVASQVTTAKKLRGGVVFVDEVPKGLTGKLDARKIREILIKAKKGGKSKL
#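 System: luciferase plus luciferin reagent, cell-free; medium: PBS as buffer for the ATP substrate; dosing: test compounds dosed from 2 mM stocks in 100% DMSO; timing: 10 min post-reagent at room temperature; measured by: luminescence measurement of luciferase light output; evaluation: luciferase activation, seen as luminescence increase over controls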
# FLuc inhib CS: firefly luciferase enzyme inhibitors, primary screen, artefact control for luciferase-based inhibitor screens, biochemical, luminescence, ATPLite. Luciferin 4-monooxygenase (Photinus pyralis), P08659. 10 min. inhibition, % at 10 µM. hit rate 1.5% among 200,000;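 active = inhibition above about 50% when tested at 10 µM, limit read from the data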
# C8 TRAIL sens: viability loss with TRAIL in NB7+C8 cells, primary screen, TRAIL sensitizer project, cell-based, ATPlite luminescence; inhibition (viability loss, TRAIL sensitization), % at 10 µM; hit rate 1% among 360,000; AID 624354, 2012;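 active = compounds causing at least 50% loss of cell viability in the single-dose screen, relative to plate controls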
# PPC1 cytotox: cytotoxicity in PPC-1 cells, confirmation, cytotoxicity control for TRAIL apoptosis potentiator project, cell-based, ATP content luminescence. shares compounds with PPC-1+TRAIL kill. PPC-1 viability, ATPlite luminescence, overnight. cytotoxicity, % at 5 µM. hit rate 50% among 1,200. AID 1447, 2008;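 active = reconfirmed compounds whose average cytotoxicity reaches 50% or more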;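 note: 0% = DMSO-treated cells and 100% = wells holding medium but no cells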
# Active calls of the source: *; · = not tested or not shown. Rows were chosen to be rich in hits. Some 1.6% of all compounds tested hit in one or more screens of this group.
SMILES,PPC-1+TRAIL kill,FLuc act counter,FLuc inhib CS,C8 TRAIL sens,PPC1 cytotox
CN(C)C1=NCC(CSC(=N)N)S1 (configuration not stated),11.4,1.1,-5.9,-9.6,·
O=C(O)C1CCCCC1C(=O)NCCc1ccccc1 (configuration not stated),7.7,1.1,-6.8,-5.1,5.5
Cn1c(NC(=O)c2ccco2)c(-c2ccccc2)c(=O)c2ccccc21,8.0,1.1,-5.7,-21.1,-11.9
COc1cccc(NC(=O)Cc2cn(C)c3ccccc23)c1,17.5,1,-1.5,9.4,·
CCN(CC(=O)Nc1c(C(=O)OC)[nH]c2ccc(Cl)cc12)c1ccc2c(c1)OCO2,3.9,1.1,-11.7,-3.5,11.7
O=c1[nH]cccc1-c1nc2cc(Cl)ccc2n1Cc1ccccc1,·,·,·,27.4,·
O=C(c1ncc[nH]1)c1ccccc1C(=O)N1CCOCC1,6.2,1,-0.9,-14.6,5.3
COc1ccc(NC(=O)c2cc(-c3ccccc3OC)on2)cc1,24.2,0.9,5.0,45.4,·
Cc1ccc(-n2c(-c3ccc(Br)cc3)c[n+]3c2CCc2ccc4cccnc4c2-3)cc1,48.3,1,-3.9,65.2*,42.7
N/C(=N\OC(=O)c1cc(Cl)ccc1Cl)c1cccnc1,2.0,0.8,15.8,6.0,·
O=C(Cn1ccn(-c2ccc(F)c(Cl)c2)c(=O)c1=O)NCCc1ccccc1,·,·,·,-3.9,·
S=C(Nc1ccc2c(c1)OCO2)N1CCN(Cc2ccco2)CC1,53.1*,0.1,91.9*,59.9*,55.9*
CCc1ccccc1N(CC(=O)NCc1ccccc1)C(=O)CCC(=O)Nc1ccccn1,·,·,·,-8.7,·
COC(=O)[C@@]12C[C@@H](CC(=O)NCc3ccccc3)C(=O)N(Cc3ccccc3)C1=CCC(C)(C)C2,·,·,·,9.8,·
O=C(N/N=C/c1ccc(Cl)c([N+](=O)[O-])c1)c1cc(-c2ccc3c4c(cccc24)CC3)n[nH]1,42.5,·,·,10.1,32.9
CSCC[C@H](NC(=O)[C@@H]1Cc2ccccc2CN1)C(=O)Nc1cccc(C)c1,·,·,·,-12.4,·
CC(C)(C)C(=O)Nc1ccc(N=Nc2ccccc2)cc1,61.6*,0.1,89.7*,82.1*,68.1*
CCOC(=O)N1CCN(C(=O)CCc2c(C)nc3c(c(C)nn3-c3ccc(C)c(C)c3)c2C)CC1,6.4,1,-3.0,-6.9,·
CS(=O)(=O)N1N=C(c2ccccc2)CC1c1cccs1 (configuration not stated),26.8,1.1,-5.3,-2.2,·
c1ccc(-c2noc(COc3ccc4c(c3)OCO4)n2)cc1,26.1,0.9,13.5,3.2,·
CCOCCCn1c(SCC(=O)N(C)C2CCS(=O)(=O)C2)nc2ccccc2c1=O (configuration not stated),·,·,·,-3.5,·
CCN(CC(=O)NCc1ccc(F)cc1)C(=O)C1CCN(C(=O)Nc2ccccc2)CC1,7.3,1,0.9,-8.3,7.2
Brc1ccc(-c2ccc(/C=N/Nc3nncc(-c4ccccc4)n3)o2)cc1,4.8,1,-3.2,19.9,·
COc1ccc(OC)c(C(=O)/C=C/c2ccccc2C(F)(F)F)c1,-5.0,1,-1.0,23.5,-1.7
Cc1cccc(NC(=O)c2cnc3ccccn3c2=O)c1,60.2*,0.2,83.6*,70.0*,59.4*
SMILES,PPC-1+TRAIL kill,FLuc act counter,FLuc inhib CS,C8 TRAIL sens,PPC1 cytotox
O=C(Nc1ccc2c(c1)OCO2)c1csc(COCCO)n1,·,·,·,-5.5,·
N#Cc1c(/N=C/c2cc3ccccc3s2)sc2c1CCC2,-10.2,0.8,18.2,-17.0,·
COc1ccccc1NC(=O)c1nnn(Cc2ccccc2)c1NC(C)=O,-2.5,1,-4.9,-6.7,·
Cn1c(-c2ccccc2)cnc1SCC(=O)NCc1ccco1,3.2,1,-3.9,8.3,-6.1
COc1ccc(-c2cc(=O)c3cc(OC)ccc3[nH]2)cc1,65.4*,0.1,86.8*,72.6*,62.4*
CCOC(=O)C1=C(CSc2nc(-c3ccncc3)ccc2C#N)OC(N)=C(C#N)C1c1ccc(OC)cc1 (configuration not stated),-12.2,1.1,-6.3,-1.3,-21.9
O=C(CN1C(=O)C2(OCCCO2)c2ccccc21)NCc1ccccc1,7.2,1.1,-6.4,-5.0,1.2
CC1CC=CCC1(CO)CO (configuration not stated),·,·,·,-1.1,·
O=C(NCc1ccccc1)c1ccc(NC(=O)c2ccccc2F)cc1,·,·,·,5.3,·
COc1ccc(C(=O)Nc2ccc3c(c2)OCCO3)cc1,75.2*,0.1,90.1*,72.2*,72.9*
CC(C)(C)c1ccc(C(=O)N/C(N)=N/c2nc3ccccc3o2)cc1,5.7,1,-4.0,5.6,·
Cc1ccc(C(=O)NC(=S)Nc2ccccc2C(F)(F)F)cc1,-1.6,0.9,10.5,5.2,·
CCc1nnc(NC(=O)CSc2nc3c(cc2C#N)CCC3)s1,65.3*,0.8,20.7,64.0*,69.3*
CCOC(=O)CSc1nc(-c2ccncc2)ccc1C#N,48.3,1,0.6,50.7*,45.7
O=C(NCc1ccc2c(c1)OCO2)c1ccc(NS(=O)(=O)c2ccc3c(c2)OCCO3)cc1,2.4,1.1,-8.3,-11.0,·
COc1ccc(OC)c(NC(=O)CCCN2C(=O)C3C4C=CC(C4)C3C2=O)c1 (configuration not stated),-1.3,1,-2.4,-10.0,·
CCN(CCO)c1ccc(N=Nc2cc(C)[nH]n2)cc1,77.4*,·,·,85.9*,78.2*
O=C(Nc1nc2ccccc2[nH]1)c1cccc(Cl)c1,·,·,·,41.7,·
Cc1ccc(NC(=S)Nc2cccc3cnccc23)cc1C,2.6,1,0.0,30.1,-9.2
CSCC[C@H](NC(=O)[C@@H]1Cc2ccccc2CN1)C(=O)NC1CCCCC1,·,·,·,-4.5,·
Cc1cc2c3c(ccc(C)c3n1)N=CN2c1ccccc1,13.3,1.1,-5.5,16.4,10.3
COc1cccc(-n2nnnc2SCC(=O)Nc2ccc(NC(C)=O)cc2)c1,·,·,·,1.3,·
O=C(O)CSc1ncnc2sc3c(c12)CCCC3,-45.0,1,-1.9,2.0,·
O=C(NC(Cc1ccccc1)c1ccc2c(c1)OCCCO2)c1ccc(F)cc1 (configuration not stated),28.9,1.1,-5.9,3.2,·
N/C(=N\OC(=O)c1ccc2ccccc2c1)c1ccccn1,53.1*,0.1,90.0*,71.2*,58.7*
SMILES,PPC-1+TRAIL kill,FLuc act counter,FLuc inhib CS,C8 TRAIL sens,PPC1 cytotox
C#CCOCCOCCOCCNc1nc(N2CCN(C(=O)[C@H](Cc3ccc(O)cc3)n3cc([C@@H](N)C(C)CC)nn3)CC2)nc(N2CCN(C(=O)[C@H](Cc3cc4ccccc4[nH]3)n3cc([C@@H](N)C(C)CC)nn3)CC2)n1 (some centres not stated),2.2,1,1.4,-24.5,·
Nc1ccc(/C=C/c2ccc3ncccc3c2)cc1,68.6*,·,·,46.7,69.5*
NC(c1csc(Nc2ncccn2)n1)C1CCCCC1 (configuration not stated),·,·,·,15.7,·
Cc1cccc(C)c1-n1cccc1/C=C1/C(=N)N2C(=NC1=O)SN=C2S(C)(=O)=O,9.8,1,-0.1,6.0,·
CCOC(=O)Cc1csc(NC(=O)/C=C/c2ccc(OC)cc2)n1,56.2*,0.2,76.4*,72.4*,56.5*
O=C(NCc1cccs1)C1CCC(CNS(=O)(=O)c2cccc3nsnc23)CC1 (configuration not stated),-2.3,1,-0.9,-6.5,·
